OX1R antag-1: blocks the human orexin 1 receptor. O43613. CHO/OX1R cells, Fluo-8 calcium fluorescence, orexin A. inhibition, % at 5 µM. actives 0.43% (n = 330,000). AID 434989;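 active means inhibition above its plate's threshold, mean inhibition of all tested compounds on the plate plus 3 SD, cut at about 37% in these data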;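 further: 0% = orexin A challenge wells and 100% = SB-334867-A antagonist wells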
Target sequence (O43613 whole entry, looked up): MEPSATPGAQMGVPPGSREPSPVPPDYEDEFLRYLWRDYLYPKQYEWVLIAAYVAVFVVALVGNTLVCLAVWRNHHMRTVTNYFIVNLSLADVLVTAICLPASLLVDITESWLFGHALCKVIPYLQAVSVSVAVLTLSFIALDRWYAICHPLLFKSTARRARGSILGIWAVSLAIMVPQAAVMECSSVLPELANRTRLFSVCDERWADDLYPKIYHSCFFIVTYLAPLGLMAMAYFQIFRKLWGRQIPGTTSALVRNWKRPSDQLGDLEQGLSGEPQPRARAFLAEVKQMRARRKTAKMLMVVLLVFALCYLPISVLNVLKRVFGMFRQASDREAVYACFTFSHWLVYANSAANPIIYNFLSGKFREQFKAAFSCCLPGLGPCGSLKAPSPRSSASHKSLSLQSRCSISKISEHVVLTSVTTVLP
GalR3 antagonist: human GalR3 antagonism | HEK293 GalR3-CNG cAMP membrane potential fluorescence; galR3 body fused to GalR1 C-terminus | O60755 | actives 0.44% (n = 360,000) | inhibition, % at 3 µM;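 active means inhibition above the screen-wide average plus 3 SD, cut at about 13% in these data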;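 further: forskolin and galanin both at EC90 stimulate the cells; cAMP rise reported by CNG channel membrane potential dye signal; 0% = forskolin plus galanin with DMSO and 100% = forskolin alone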
Target sequence (O60755 1-299 limits assumed): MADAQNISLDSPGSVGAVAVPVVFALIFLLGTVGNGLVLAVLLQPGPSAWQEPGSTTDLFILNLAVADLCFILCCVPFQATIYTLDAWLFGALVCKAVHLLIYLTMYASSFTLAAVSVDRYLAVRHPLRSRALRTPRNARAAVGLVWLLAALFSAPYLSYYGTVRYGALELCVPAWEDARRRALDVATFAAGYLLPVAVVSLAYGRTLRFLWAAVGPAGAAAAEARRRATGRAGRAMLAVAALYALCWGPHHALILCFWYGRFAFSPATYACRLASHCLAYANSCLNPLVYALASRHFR
GPR7 antag: blocks human GPR7 receptor signaling. P48145. GPR7-expressing cells, fluorescence antagonist assay. inhibition, % at 4.4 µM. actives 1.1% (n = 290,000). AID 1861; in the data active means inhibition above about 16%, passing the limit was not always enough;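 further: cells stimulated with the agonist NPW; 0% = agonist with vehicle and 100% = vehicle without agonist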
CHO parental Ca: counter-screen: ATP calcium response change in parental CHO cells; inhibition, % at 5.6 µM; parental CHO-K1, ATP-induced calcium, Fluo-8 fluorescence; actives 0.63% (n = 330,000); AID 463079;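 active means inhibition above that plate's mean sample inhibition plus 3 SD, cut at about 26% in these data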;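 further: 0% = ATP-challenged DMSO wells and 100% = DMSO wells without ATP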
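Material: parental CHO cells / Compound: single nominal dose of 5.6 µM per compound / Signal: Fluo-8 fluorescence / Replicates: singlicate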
OX1R antag-2: antagonists of human orexin 1 receptor (OX1R); O43613; OX1R-expressing cells, FRET antagonist read-out; inhibition, % at 6.6 µM; actives 1.8% (n = 330,000); AID 485270; in the data active means inhibition mostly above about 38%, no sharp cut-off; inactive means mostly below about 40%;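 further: 0% = agonist challenge alone and 100% = reference antagonist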
OX1R HTRF confirm: confirmation of human orexin 1 receptor antagonists, HTRF format | shares compounds with OX1R antag-2 | OX1R-expressing cells, HTRF antagonist assay | inhibition, % at 6.6 µM | actives 49% (n = 1,800); in the data active means inhibition above about 55%;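 further: CHO cells expressing OX1R stimulated with orexin A at about EC80; 0% = agonist challenge alone and 100% = reference antagonist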
CHO-K1 HTRF: counter-screen: parental CHO-K1 HTRF response. shares compounds with OX1R antag-2. parental CHO-K1 cells, HTRF counterscreen. inhibition, % at 6.6 µM. actives 48% (n = 1,800). AID 493232; in the data active means inhibition above about 17%;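 further: 0% = agonist challenge with vehicle and 100% = vehicle alone without agonist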
Starred values were filed as active, the others as inactive; x = no result shown. In the library only some 3.1% were active in any assay of this set; here they are far more common.

SMILES	OX1R antag-1	GalR3 antagonist	GPR7 antag	CHO parental Ca	OX1R antag-2	OX1R HTRF confirm	CHO-K1 HTRF
O=C(CCS(=O)(=O)c1cccc2nsnc12)N1CCN(C(=O)c2ccco2)CC1	-5.8	-1.4	-10.1	6.2	91.4*	35.3	53.0*
CC(C)Cn1c(N)c(C(=O)COC(=O)CCNS(=O)(=O)c2ccccc2)c(=O)n(C)c1=O	-9.9	-2.5	x	-3.1	98.6*	22.2	2.4
COc1ccccc1NS(=O)(=O)c1cccc(NC(=O)NCCCl)c1	10.1	-10.2	-7.9	2.9	9.5	x	x
O=C(CCNS(=O)(=O)c1cccc2nsnc12)NC1CCN(Cc2ccccc2)CC1	-25.9	-1.8	-9.6	-23.9	77.9*	35.6	52.9*
Cc1ccc(C(C)(C)C)cc1S(=O)(=O)Nc1ncnc2sccc12	5.8	-5.3	x	-26.9	6.3	x	x
COC(=O)C1=C(C)N(Cc2ccc(F)cc2)C(=S)NC1c1cccc(OC)c1 (stereo not drawn)	x	1.3	x	x	x	x	x
O=C1NC[C@H](CCCCN2CCN(Cc3ccccc3)C(=O)C2=O)N(CCC2CCCCC2)C1=O	x	-4.2	x	x	x	x	x
Cc1ccccc1Nc1cc(C(=O)NCc2ccco2)c2ccccc2n1	7.5	-1.6	-12.3	-16.8	83.3*	50.5	2.7
N=c1c(C(=O)NCc2ccco2)cc2c(=O)n3ccccc3nc2n1CCc1ccccc1	-31.9	-5.8	-11.5	-27.8	114.0*	51.1	41.9*
CCc1nc2ccc(C(=O)NCCc3ccccn3)cn2c1N(CC)Cc1cccc(Br)c1	x	-5.5	x	x	x	x	x
C=CCNc1sc(C(=O)c2ccccc2)c(N)c1-c1nc2ccccc2s1	-8.4	x	1.2	-18.0	92.9*	34.8	6.8
CCCOc1ccc(C(=O)Nc2ccc(CN3CCOCC3)cc2)cc1	-15.8	-5.8	-10.8	-11.9	-1.2	x	x
Cc1cccc2nc(-c3cccc(NC(=O)c4ccc(Cl)cc4)c3)cn12	-18.2	-0.6	-6.6	-26.7	84.2*	78.7*	24.4*
CCCn1c(/C=C/c2cc[n+](C)cc2)nc2ccccc21	9.9	-6.1	-9.5	0.0	77.9*	49.7	47.3*
COC(=O)CCC[C@H](C)[C@@H](NS(=O)(=O)c1ccc(C)cc1)C(C)(C)C	x	-5.4	x	x	x	x	x
Cc1ccc2nc(N=C(N)N)nc(C)c2c1	-12.1	-10.0	-12.3	-6.1	7.5	x	x
O=C(NCCN1CCOCC1)c1ccc(NS(=O)(=O)c2ccccc2)cc1	-7.1	-3.9	-26.4	-20.6	7.7	x	x
O=C1C(Cl)=C(NCc2cccnc2)C(=O)c2ccccc21	-2.4	-6.6	14.0	-5.2	83.8*	65.9*	98.0*
CCNC(=O)N1C[C@H]2CON(C)[C@H]2C[C@H]1c1ccc(N2CCCCC2)cc1	x	-5.7	x	x	x	x	x
N#CCSc1nc(-c2ccccc2)nc2ccccc12	17.6	-10.8	-11.9	-12.7	93.8*	88.5*	5.3
CCN(CC)CCCNC1=C(Cl)C(=O)c2ccccc2C1=O	-11.3	-6.2	-8.2	-5.3	85.6*	87.5*	113.2*
Cn1cc(Br)c(C(=O)Nc2sc3c(c2C(N)=O)CCC3)n1	-7.5	1.2	-1.9	-30.0	78.7*	37.3	-2.6
CCCNC(=O)C(NS(=O)(=O)c1cccc2nsnc12)c1ccccc1 (stereo not drawn)	-31.1	-1.2	-1.3	-20.2	97.5*	63.9*	35.7*
Cc1nn(C)c(C)c1NC(=O)Nc1cccc(C(F)(F)F)c1	-6.5	-1.7	-5.2	-6.0	32.7	x	x
OC[C@@H]1CN(Cc2ccc(-c3ccccc3)cc2)C[C@H](n2cnc3c(NCc4ccncc4)ncnc32)O1	x	-2.0	x	x	x	x	x
SMILES	OX1R antag-1	GalR3 antagonist	GPR7 antag	CHO parental Ca	OX1R antag-2	OX1R HTRF confirm	CHO-K1 HTRF
CC1CCN(S(=O)(=O)CCNC(=O)c2ccccc2)CC1	-12.1	-3.5	x	-8.2	88.9*	9.2	2.3
Cc1cc(C(=O)OCC(=O)c2cccs2)c2ccccc2n1	-35.6	-4.7	5.0	-22.7	19.9	x	x
O=C(COc1ccc(S(=O)(=O)N2CCOCC2)cc1Cl)NCc1ccc2c(c1)OCO2	x	-1.2	x	x	x	x	x
CCN(CC)c1ccc(/C=N/NC(=O)c2c(Cl)cnn2C)c(O)c1	20.3	-1.3	-18.2	-9.2	76.9*	66.4*	11.5
O=C(Oc1ccc(Cl)cc1)N1CCOCC1	1.0	-8.9	-4.3	-9.3	19.2	x	x
Cc1ccc([C@@H]2C[C@H]3[C@@H](CN2S(=O)(=O)c2ccc(C)cc2)C(=O)C[C@@H](c2ccc(Cl)cc2)N3S(=O)(=O)c2ccccc2C)cc1	x	-4.3	x	x	x	x	x
O=C(NCc1ccco1)C1CCCN(S(=O)(=O)c2cccc3nsnc23)C1 (stereo not drawn)	-12.9	-0.1	-10.5	2.6	78.1*	30.6	34.1*
O=C(CSc1cccc2cccc(Cl)c12)NC1=NCCS1	1.7	-0.4	3.0	-5.8	111.9*	35.3	8.6
O=C(CNC(=O)c1ccc(Br)cc1)NCC(=O)OCC(=O)c1ccc([N+](=O)[O-])cc1	-20.0	-5.3	-1.7	-11.6	86.9*	35.5	49.7*
N#Cc1ccc(OCCCN2CCC(C(O)(c3ccccc3)c3ccccc3)CC2)cc1	x	-9.1	x	x	x	x	x
Cc1[nH]c2ccccc2c1CC(=O)Nc1ccc(Oc2cccnc2)cc1	x	-6.3	x	x	x	x	x
Cc1ccc(O)c(NC(=O)c2cc(-c3ccccc3Cl)on2)c1	16.5	-7.9	5.8	-2.5	89.5*	82.9*	7.1
CC1(C)N([O-])C(c2ccccc2)=C[N+](=O)C1(C)C	9.3	-6.3	-9.7	-4.9	8.7	x	x
CCN1C[C@@H]2[C@@H]3C(=O)N(Cc4ccccc4)C(=O)[C@@H]3[C@](CC)(C1=O)N2C(=O)c1ccc(Cl)cc1	x	-2.4	x	x	x	x	x
C=CCNC1=C(Cl)C(=O)c2ccccc2C1=O	-1.9	3.9	-1.8	-10.6	140.5*	64.3*	93.6*
CCn1c(SCc2nc(-c3cccs3)no2)nnc1-c1c[nH]c2ccccc12	10.2	-5.9	14.4	-25.4	81.0*	43.4	2.8
Cc1c(Nc2nc3ccccc3nc2NS(=O)(=O)c2cccc(Cl)c2)c(=O)n(-c2ccccc2)n1C	-32.4	-8.6	3.8	-9.0	27.3	x	x
O=C(CCNS(=O)(=O)c1cccc2nsnc12)NCc1ccco1	-40.7	-7.8	-6.2	-0.5	122.1*	35.0	39.5*
CC(=O)Nc1ccc(NC(=O)c2csc([C@@H]3C[C@H](O)[C@@H](CO)O3)n2)cc1	x	-6.3	x	x	x	x	x
Cc1ccc2cc3cc(C(=O)NCCN4CCOCC4)oc3nc2c1	-5.7	5.0	4.7	-8.4	117.3*	45.6	37.6*
COc1ccc(CCn2c(=N)c(C(=O)N3CCN(C)CC3)cc3c(=O)n4ccccc4nc32)cc1	-26.5	-4.2	-11.1	-21.3	105.5*	38.0	51.4*
COc1ccccc1C(=O)Nc1sc2c(c1C#N)CCC2	19.4	x	16.9	-9.2	18.8	x	x
Cc1cc(N2CCN(CC(C)(C)O)C[C@H]2C)ccc1N1CCN(CC(C)(C)O)[C@H](C)C1	x	1.8	x	x	x	x	x
CCN(CC(=O)Nc1ccc2c(c1)OCCO2)C(=O)/C=C/c1ccccc1	-15.8	-6.3	9.3	10.5	13.3	x	x

Bioassay records deposited in PubChem by The Scripps Research Institute Molecular Screening Center.
